PMC3288537 (ACS Chemical Biology, 2011)

Columns and labels:
[1] = biological target: T1, CD45 (Homo sapiens, UniProt P08575); experiment: Dose-response OMFP phosphatase assay, CD45; assay type: biochemical; conditions: read-out: IC50 CD45; OMFP substrate
T1 sequence (P08575 26-1306): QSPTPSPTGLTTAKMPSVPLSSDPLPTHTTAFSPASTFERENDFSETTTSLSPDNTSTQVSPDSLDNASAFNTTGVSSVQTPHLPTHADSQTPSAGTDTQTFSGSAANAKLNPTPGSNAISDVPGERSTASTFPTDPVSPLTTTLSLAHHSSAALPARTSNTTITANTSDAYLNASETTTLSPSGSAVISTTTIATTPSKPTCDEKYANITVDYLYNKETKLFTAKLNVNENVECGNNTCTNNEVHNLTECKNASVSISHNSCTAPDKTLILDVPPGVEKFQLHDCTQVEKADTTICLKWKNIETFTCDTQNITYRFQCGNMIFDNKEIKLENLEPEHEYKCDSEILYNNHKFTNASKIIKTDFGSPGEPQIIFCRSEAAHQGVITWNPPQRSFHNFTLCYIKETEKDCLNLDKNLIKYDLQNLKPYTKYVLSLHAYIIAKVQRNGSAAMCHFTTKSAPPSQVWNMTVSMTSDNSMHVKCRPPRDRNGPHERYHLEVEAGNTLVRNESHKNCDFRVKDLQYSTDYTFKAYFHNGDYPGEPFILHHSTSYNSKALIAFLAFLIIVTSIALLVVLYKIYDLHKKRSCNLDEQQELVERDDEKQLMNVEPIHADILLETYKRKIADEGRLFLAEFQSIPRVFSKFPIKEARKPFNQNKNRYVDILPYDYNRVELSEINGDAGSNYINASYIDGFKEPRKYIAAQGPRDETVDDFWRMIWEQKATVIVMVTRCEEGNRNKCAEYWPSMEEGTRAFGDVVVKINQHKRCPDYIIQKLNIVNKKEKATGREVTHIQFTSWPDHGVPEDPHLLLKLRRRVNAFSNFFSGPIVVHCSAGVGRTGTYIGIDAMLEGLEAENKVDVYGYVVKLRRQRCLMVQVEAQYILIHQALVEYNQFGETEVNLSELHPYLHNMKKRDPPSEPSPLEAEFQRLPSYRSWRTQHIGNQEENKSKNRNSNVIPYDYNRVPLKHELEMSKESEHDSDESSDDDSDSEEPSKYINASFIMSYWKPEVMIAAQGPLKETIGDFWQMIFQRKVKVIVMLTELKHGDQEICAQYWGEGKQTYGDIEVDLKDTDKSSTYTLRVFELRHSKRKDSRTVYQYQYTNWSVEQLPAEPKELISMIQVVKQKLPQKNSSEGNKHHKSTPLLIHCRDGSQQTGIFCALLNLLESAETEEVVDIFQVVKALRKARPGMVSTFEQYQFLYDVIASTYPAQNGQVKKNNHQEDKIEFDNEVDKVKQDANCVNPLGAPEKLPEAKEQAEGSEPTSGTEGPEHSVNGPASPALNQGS
How it was run: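 Ten-point 2-fold dilution series of test compound prepared in DMSO. Fluorescence (ex 485/em 528 nm) read in kinetic mode over 10 min; progress-curve slopes taken as activity. IC50 by nonlinear regression (sigmoidal, variable slope).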

[2] = biological target: T2, STEP (Homo sapiens, UniProt P54829); experiment: Dose-response OMFP phosphatase assay, STEP; assay type: biochemical; conditions: read-out: IC50 STEP; OMFP substrate
T2 sequence (P54829 1-565): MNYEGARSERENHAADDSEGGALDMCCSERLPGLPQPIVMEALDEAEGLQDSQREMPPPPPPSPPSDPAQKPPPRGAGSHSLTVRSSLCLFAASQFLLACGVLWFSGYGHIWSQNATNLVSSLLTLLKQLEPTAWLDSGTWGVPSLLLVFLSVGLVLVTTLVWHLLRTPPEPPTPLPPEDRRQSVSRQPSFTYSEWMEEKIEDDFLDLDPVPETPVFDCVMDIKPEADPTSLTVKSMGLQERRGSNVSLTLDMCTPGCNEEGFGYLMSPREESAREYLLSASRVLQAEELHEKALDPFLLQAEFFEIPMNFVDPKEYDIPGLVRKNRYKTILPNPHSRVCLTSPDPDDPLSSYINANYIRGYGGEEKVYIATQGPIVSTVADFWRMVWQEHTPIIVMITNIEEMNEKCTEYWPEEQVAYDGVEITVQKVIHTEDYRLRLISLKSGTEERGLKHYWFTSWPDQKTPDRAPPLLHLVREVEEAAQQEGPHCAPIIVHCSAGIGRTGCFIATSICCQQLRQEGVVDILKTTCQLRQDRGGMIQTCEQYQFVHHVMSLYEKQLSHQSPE

[3] = biological target: T3, PTP-SL (Homo sapiens, UniProt Q15256); experiment: Dose-response OMFP phosphatase assay, PTP-SL; assay type: biochemical; conditions: read-out: IC50 PTP-SL; OMFP substrate
T3 sequence (Q15256 22-657): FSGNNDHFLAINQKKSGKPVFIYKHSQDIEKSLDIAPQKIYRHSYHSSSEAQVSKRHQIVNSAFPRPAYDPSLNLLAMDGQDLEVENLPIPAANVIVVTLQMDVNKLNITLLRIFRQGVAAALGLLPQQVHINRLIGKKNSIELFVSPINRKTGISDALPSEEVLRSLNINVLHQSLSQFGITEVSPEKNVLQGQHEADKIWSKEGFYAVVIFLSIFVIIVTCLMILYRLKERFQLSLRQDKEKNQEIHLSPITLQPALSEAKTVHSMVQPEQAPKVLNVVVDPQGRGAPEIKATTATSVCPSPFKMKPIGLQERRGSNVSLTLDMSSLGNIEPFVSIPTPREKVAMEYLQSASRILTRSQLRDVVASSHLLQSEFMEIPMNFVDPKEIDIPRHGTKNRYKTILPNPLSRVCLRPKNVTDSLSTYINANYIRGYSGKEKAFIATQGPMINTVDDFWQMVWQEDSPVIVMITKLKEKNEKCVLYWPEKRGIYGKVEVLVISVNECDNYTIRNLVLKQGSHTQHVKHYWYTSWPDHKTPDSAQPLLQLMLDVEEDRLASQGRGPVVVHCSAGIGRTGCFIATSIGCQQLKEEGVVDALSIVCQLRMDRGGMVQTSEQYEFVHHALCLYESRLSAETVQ

[4] = system: ERK1/2 and p38 phosphorylation in splenocytes; experiment: Immunoblot of phosphorylation levels in spleen of mice injected i.p.; assay type: in vivo, C57B6 mice; conditions: mouse spleen, doses and time points used
How it was run: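 C57B6 mice given test compound i.p. at 3 or 5 mg kg-1, or vehicle; spleens taken 3 h or 6 h later (3 mice per dose and time). Spleen sonicated in Tris pH 7.4 buffer with phosphatase and protease inhibitors; 800 × g supernatant used. Blotted for pS473-AKT, pS23-HePTP, pERK1/2 and pp38, normalised to total protein then GAPDH. ANOVA/Tukey or t-test.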

Compound: O=C(O)c1ccccc1-c1ccc(/C=c2\sc3nc4cc(Br)cnc4n3c2=O)o1 [Compound 1]
- IC50 [1]: 3.1 µM
- IC50 [2]: 6.3 µM
- IC50 [3]: 1.1 µM
- AKT phosphorylation levels [4]: no change
- phospho-HePTP (pS23) levels [4]: No changes
